Published values collected from several papers.
Each line is one published result; the experiments were not run side by side.

Oc1c(-n2ccnn2)cnn1-c1cc(N2CCOCC2)ncn1 gave a half-life of 3 h (male rat; plasma; oral; 5 mg/kg).
For Nc1ncn([C@H]2C[C@H](O)[C@@H](CO)O2)c(=O)n1, the half-life was 2.43 h (male Wistar rat; plasma; intravenous; 21 µmol/kg).
For O=C(O)/C=C/c1ccc(O)c(O)c1, the half-life was 0.33 h (HPLC; Wistar rat; plasma; oral).
Oc1c(Br)cc(Cl)c2cccnc12 has a half-life of 5.6 h (Sprague-Dawley rat; plasma; subcutaneous; 10 mg/kg).
CCc1cc(C(=O)NC)c2nccc(N3CCc4c(cc(Cn5ccnc5)cc4-c4cn(C)nc4C(F)(F)F)C3=O)c2c1 gave a half-life of 3.9 h (male Sprague-Dawley rat; plasma; oral; 100 mg/kg; single dose).
With Cc1cnc(N2CC3(CCOCC3)C2)c(C(=O)Nc2ccc(C(=O)N3CCc4cc(C(=O)Nc5c(C)cccc5F)sc4-c4ccccc43)cc2)c1 the half-life was 3.4 h (rat; plasma; inhaled; 2.7 mg/kg; single dose).
With O=C(Nc1ccc(C(F)(F)F)cc1)N1CCC(Cc2cccc(Oc3ccc(C(F)(F)F)cn3)c2)CC1 the half-life was 7.2 h (male Sprague-Dawley rat; blood; oral; 1 mg/kg).
With CCc1cc(OC)c2nccc(N3CCc4c(cc(Cn5ccnc5)cc4-c4cn(C)nc4C(F)(F)F)C3=O)c2c1 the half-life was 1 h (male Sprague-Dawley rat; plasma; intravenous; 3 mg/kg).
With COCCOC(=O)C1=C(C)NC(C)=C(C(=O)OC(C)C)C1c1cccc([N+](=O)[O-])c1 (stereo not shown) the half-life was 7.5 h (male Sprague-Dawley rat; plasma; oral; 12 mg/kg).
With O=C(Nc1cc(F)c(F)c(F)c1)c1ccc(F)c(S(=O)(=O)NCc2cccc(B(O)O)c2)c1 the half-life was 1.08 h (male Sprague-Dawley rat; plasma; oral; 20 mg/kg).
CCOC(=O)[C@@]12C[C@@H]1[C@@H](n1ccc3c(NC)nc(C#Cc4ccc(Cl)s4)nc31)[C@H](O)[C@@H]2O has a half-life of 1.55 h (male Sprague-Dawley rat; plasma; oral; 3 mg/kg).
With COc1ccc2c(Cc3ccccc3F)c3[n+](cc2c1OC)CCc1cc2c(cc1-3)OCO2.[Br-] the half-life was 1.61 h (rat; plasma; intravenous; 5 mg/kg).
For N#Cc1[nH]nnc1-c1cccc(OCc2cc(C(F)(F)F)ccc2C(F)(F)F)c1, the half-life was 3.9 h (male Sprague-Dawley rat; plasma; oral; 10 mg/kg).
COc1cc2c3c(n(CCCN4CCOCC4)c(=O)c2cc1OC)-c1cc2c(cc1C3=O)OCO2 has a half-life of 4.6 h (female Fischer 344 rat; plasma; intravenous; 24 mg/m²; single dose).
Cc1noc(-c2cc3cc(-c4nc(C(=O)NCc5ccncc5)[nH]c4C)ccc3[nH]2)n1 has a half-life of 1.8 h (Sprague-Dawley rat; plasma; intravenous; 1 mg/kg).
With COc1ccc2c(Cc3ccccc3F)c3n(c(=O)c2c1OC)CCc1cc2c(cc1-3)OCO2 the half-life was 17.8 h (rat; plasma; oral; 5 mg/kg).
With N#Cc1[nH]nnc1-c1cc(Cl)cc(/C=C/c2cccc(C(F)(F)F)c2)c1 the half-life was 2.9 h (male Sprague-Dawley rat; plasma; oral; 10 mg/kg).
C[C@H](Nc1ncnc2[nH]cnc12)c1cc2cccc(Cl)c2c(=O)n1-c1ccccc1 has a half-life of 0.82 h (male Wistar rat; plasma; oral; 25 mg/kg; single dose).
With CCc1nc(C(N)=O)c(Nc2ccc(N3CCC(N4CCN(C)CC4)CC3)c(OC)c2)nc1NC1CCOCC1 the half-life was 14.3 h (male Sprague-Dawley rat; plasma; oral; 10 mg/kg).
For N#Cc1ccc(Nc2nc(N)cc(Oc3c(F)cc(-c4ccc(C#N)cc4)cc3F)n2)cc1, the half-life was 3.31 h (Sprague-Dawley rat; plasma; oral; 5 mg/kg).
With Cc1c(-c2ccccc2)cccc1N1C(=O)c2cc(CN[C@H](C(=O)O)C(C)O)c(OCc3cccc(C#N)c3)cc2C1=O (stereo partly shown) the half-life was 6.44 h (Sprague-Dawley rat; plasma; intravenous; 5 mg/kg).
The half-life of COc1ccc2c(=O)n(C)c(-c3ccccc3)nc2c1 is reported as 0.74 h (male Sprague-Dawley rat; plasma; oral; 10 mg/kg).
The half-life of O=c1[nH]cc(F)c(=O)[nH]1 is reported as 1.81 h (Sprague-Dawley rat; plasma; oral; 20 mg/kg).
For C=CC(=O)Nc1cc(Nc2nccc(Nc3cc(Cl)c(F)cc3C(C)(C)O)n2)c(OC)cc1N1CC[C@@H](N(C)C)C1, the half-life was 6.37 h (Wistar rat; plasma; intravenous; 3 mg/kg).
With COc1nc(-c2cc(C)c(N[C@@H](C)c3cc(F)cc(F)c3)nn2)ccc1-n1cnc(C)c1 the half-life was 3.1 h (male Sprague-Dawley rat; plasma; intravenous; 1 mg/kg; single dose).
